Each structure is given as a SMILES string. Activity calls are given as the source filed them. The calls are words filed in the database; no cut-off is given here.

Assay [1] concerns Rattus norvegicus. The experiment in a line: Antidepressant activity in rat assessed as antimuricidal activity at 0.625 mg/kg, ip. In kind it is functional, organism-based. Also on record: dose 0.625 mg/kg.
For assay [2], the target named is Serotonin (5-HT) receptor (Rattus norvegicus) (UniProt P35563+P35365+P32305+P31388+Q9JJ16+P28564+P30994+Q62758+P08909+P14842+P30940+P35364+P19327+P28565). Kind of assay: Inhibition of 5-HT receptor in rat stomach fundus relative to methysergide. The format is tissue-based.
Assay [3] relates to Rattus norvegicus. Kind of assay: Antidepressant activity in rat assessed as antimuricidal activity at 10 mg/kg, ip. The format is functional, organism-based. Also on record: dose 10 mg/kg. In short, it runs like this: (§1)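 Rats screened in an antimuricidal (mouse-killing) test, used as a possible indicator of antidepressant activity.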
Assay [4] is filed under the species Rattus norvegicus. Kind of assay: Oxytocic activity in rat uterus smooth muscle up to 10 ug/ml. The format is functional, tissue-based. To be noted: Muscle tissue.
Assay [5] deals with Rattus norvegicus. Kind of assay: Decrease in prolactin level in rat serum at 1 mg, ip by radioimmunoassay. In kind it is functional. In short, it runs like this: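 Rats received test compound ip at 1 mg per rat. Serum prolactin was then measured by radioimmunoassay, and the result was expressed as the percent drop in serum prolactin.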
In assay [6] the target is T1, Adrenergic receptor alpha (Rattus norvegicus) (UniProt P15823+P23944+P43140+P22086+P19328+P22909). Kind of assay: Blockade of alpha-adrenoceptor in rat aorta assessed as rightward shift in norepinephrine dose response curve. The format is tissue-based.
For assay [7], the target named is T1, Adrenergic receptor alpha (Rattus norvegicus). Kind of assay: Blockade of alpha-adrenoceptor in rat aorta. The format is tissue-based.
For assay [8], the system named is Rattus norvegicus. The experiment in a line: Antidepressant activity in rat assessed as antimuricidal activity at 20 mg/kg, ip. In kind it is functional, organism-based. Also on record: dose 20 mg/kg. In a few lines: as §1
Assay [9] has as its system Rattus norvegicus. The experiment in a line: Decrease in prolactin level in rat serum at 10 ug, ip by radioimmunoassay. In kind it is functional.
The subject of assay [10] is Rattus norvegicus. Kind of assay: Antidepressant activity in rat assessed as antimuricidal activity at 5 mg/kg, ip. In kind it is functional, organism-based. Also on record: dose 5 mg/kg. In a few lines: as §1

Turning to `CN1CCC=C2c3cccc4[nH]cc(c34)CC21` (racemic), the outcome in the assay on Rattus norvegicus [1] was Active.

On to `CN1C[C@H](c2ccc3c(c2)OCO3)C=C2c3cccc4[nH]cc(c34)C[C@H]21`, for which the 5-HT antagonist potency relative to methysergide in [2] is 50%. Besides, in the assay on Rattus norvegicus [3], the outcome was Active. The outcome in the assay filed under Rattus norvegicus [4] was inactive. Moreover, in the assay on Rattus norvegicus [5], the inhibition entry is “inactive”. In [6], the fold change (FC) is 2.

`COc1ccc([C@H]2C=C3c4cccc5c4[C@@H](CN5)C[C@H]3N(C)C2)cc1`: in the assay listed under Rattus norvegicus [4], the outcome was inactive. Same read-out and setting: the result for `CN1CC(c2ccc(O)cc2)C=C2c3cccc4c3[C@@H](CN4)C[C@H]21` (stereo partly drawn) reads “inactive”. Consider `CN1C[C@@H](c2ccccc2)C=C2c3cccc4[nH]cc(c34)C[C@H]21.O=C(O)/C=C\C(=O)O`, for which the 5-HT antagonist potency relative to methysergide in [2] stood at 10%. The inhibition result in assay [7] is “Active”. Besides, the outcome in the assay listed under Rattus norvegicus [4] and with Rattus norvegicus [8] was inactive. Moreover, the “inhibition (INH)” value in the assay on Rattus norvegicus [5] amounted to 88%. On to `Cc1ccc([C@@H]2C=C3c4cccc5[nH]cc(c45)C[C@H]3N(C)C2)cc1`, for which the outcome in the assay filed under Rattus norvegicus [4] was inactive. `CC(C)[C@H]1C(=O)N2CCC[C@H]2[C@]2(O)O[C@](NC(=O)[C@@H]3C=C4c5cccc6[nH]cc(c56)C[C@H]4N(C)C3)(C(C)C)C(=O)N12` [ERGOCORNINE]: the “inhibition (INH)” value in the assay on Rattus norvegicus [9] is reported as 60%. In the case of `Cc1ccc([C@H]2C=C3c4cccc5c4[C@@H](CN5)C[C@H]3N(C)C2)cc1`, the result in the assay listed under Rattus norvegicus [4] was inactive. As for `COc1ccc([C@@H]2C=C3c4cccc5c4[C@@H](CN5)C[C@H]3N(C)C2)cc1`, the result in the assay listed under Rattus norvegicus [4] was inactive.

With `CN1C[C@H](c2ccc3c(c2)OCO3)C=C2c3cccc4c3[C@@H](CN4)C[C@H]21`, the outcome in the assay filed under Rattus norvegicus [4] was inactive. `Cc1ccc([C@@H]2C=C3c4cccc5c4[C@@H](CN5)C[C@H]3N(C)C2)cc1`: the outcome in the assay filed under Rattus norvegicus [4] was inactive. `COc1ccc([C@@H]2C=C3c4cccc5[nH]cc(c45)C[C@H]3N(C)C2)cc1.O=C(O)/C=C\C(=O)O`: the 5-HT antagonist potency relative to methysergide in [2] amounted to 100%. In addition, the inhibition result in assay [7] is “Active”. Moreover, the result in the assay with Rattus norvegicus [3] was Active. Besides, the outcome in the assay filed under Rattus norvegicus [4] was inactive. For the same compound, the “inhibition (INH)” value in the assay with Rattus norvegicus [5] stood at 81%. On to `CN1C[C@H](c2ccccc2)C=C2c3cccc4[nH]cc(c34)C[C@H]21.O=C(O)/C=C\C(=O)O`, for which the 5-HT antagonist potency relative to methysergide in assay [2] was found to be 50%. Also, the result in the assay listed under Rattus norvegicus [4] was inactive. For the same compound, the “inhibition (INH)” value with Rattus norvegicus [5] turned out to be 71%. In addition, the fold change (FC) in [6] is 2. The result in the assay on Rattus norvegicus [10] was Active. For the compound `CN1C[C@H](c2ccccc2)C=C2c3cccc4c3[C@@H](CN4)C[C@H]21`, the result in the assay filed under Rattus norvegicus [4] was inactive. Still for that read-out and setting: the value for `CN1C[C@@H](c2ccccc2)C=C2c3cccc4c3[C@@H](CN4)C[C@H]21` was “inactive”. On the same count and under the same terms, the value for `CN1CC(c2ccc(Cl)cc2)C=C2c3cccc4c3[C@@H](CN4)C[C@H]21` (stereo partly drawn) was “inactive”. Turning to `CN1C[C@@H](c2ccc3c(c2)OCO3)C=C2c3cccc4c3[C@@H](CN4)C[C@H]21`, the result in the assay listed under Rattus norvegicus [4] was inactive.

For the origin of these results see ChEMBL document CHEMBL3243961, “Synthesis and biological activity of 8-arylergolines” (1977).
